Data from ChEMBL document CHEMBL1156701, “Synthesis, potent anti-staphylococcal activity and QSARs of some novel 2-anilinobenzazoles” (2008).
In brackets after ≈: the same amount, converted by molar mass.

Columns and labels:
[1] = system: Staphylococcus aureus; experiment: Antibacterial activity against Staphylococcus aureus ATCC 25923 after 18 hrs by macro broth dilution assay; assay type: functional; details: for MIC: Staphylococcus aureus, ATCC 25923, 18 h
Procedure, shortened: (§1)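 Compounds dissolved in 50% DMSO–water at 400 (stock); fourfold dilution with medium and inoculum gives 100 top concentration in first tube (12.5% DMSO, not scored). Inoculum: 4–5 colonies from overnight Tryptic Soy Agar in saline to 0.5 McFarland, diluted 1:100 in MHB (10⁶ CFU/ml); 1 mL added to 1 mL compound dilution in MHB. 35 °C, 18 h; MIC read. Agar diffusion pre-screen first.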

[2] = system: Staphylococcus aureus; experiment: Antibacterial activity against methicillin-resistant Staphylococcus aureus ATCC 43300 after 18 hrs by macro broth dilution assay; assay type: functional; details: for MIC: Staphylococcus aureus, ATCC 43300, 18 h; procedure, shortened: as §1

| Compound | log(1/C) [1] | MIC [1] | MIC [2] | log(1/C) [2] |
| --- | --- | --- | --- | --- |
| Fc1cccc(Nc2nc3cc(Cl)ccc3[nH]2)c1 | 4.62 | 6.25 µg/mL (≈ 23.9 µM) | 6.25 µg/mL (≈ 23.9 µM) |  |
| Fc1ccc(Nc2nc3cc(Cl)ccc3[nH]2)c(F)c1 | 4.35 | 12.5 µg/mL (≈ 44.7 µM) | 6.25 µg/mL (≈ 22.3 µM) | 4.65 |
| FC(F)(F)c1cccc(Nc2nc3cc(Cl)ccc3[nH]2)c1 | 5.9 | 0.39 µg/mL (≈ 1.25 µM) | 1.56 µg/mL (≈ 5 µM) | 5.3 |
| [N-]=[N+]=Nc1ccc(Nc2nc3cc(Cl)ccc3[nH]2)cc1 | 4.96 | 3.12 µg/mL (≈ 11 µM) | 6.25 µg/mL (≈ 22 µM) | 4.66 |
| Clc1ccc2[nH]c(Nc3ccc(Br)cc3)nc2c1 | 5.31 | 1.56 µg/mL (≈ 4.84 µM) | 0.78 µg/mL (≈ 2.42 µM) | 5.62 |
| COc1ccc(Nc2nc3cc(Cl)ccc3[nH]2)cc1 | 3.74 | 50 µg/mL (≈ 183 µM) | 50 µg/mL (≈ 183 µM) |  |
| Fc1ccc(Nc2nc3cc(Cl)ccc3[nH]2)cc1Cl | 5.28 | 1.56 µg/mL (≈ 5.27 µM) | 1.56 µg/mL (≈ 5.27 µM) |  |
| FC(F)(F)c1cc(Nc2nc3cc(Cl)ccc3[nH]2)ccc1Cl | 5.95 | 0.39 µg/mL (≈ 1.13 µM) | 0.39 µg/mL (≈ 1.13 µM) |  |
| Clc1ccc(Nc2nc3cc(Cl)ccc3[nH]2)cc1 | 4.95 | 3.12 µg/mL (≈ 11.2 µM) | 1.56 µg/mL (≈ 5.61 µM) | 5.25 |
| Clc1ccc2[nH]c(Nc3ccc(Cl)c(Cl)c3)nc2c1 | 5.9 | 0.39 µg/mL (≈ 1.25 µM) | 0.39 µg/mL (≈ 1.25 µM) |  |
| Clc1ccc(Nc2nc3cc(Cl)ccc3[nH]2)c(Cl)c1 | 5.9 | 0.39 µg/mL (≈ 1.25 µM) | 0.39 µg/mL (≈ 1.25 µM) |  |
| FC(F)(F)c1ccc(Cl)c(Nc2nc3cc(Cl)ccc3[nH]2)c1 | 5.65 | 0.78 µg/mL (≈ 2.25 µM) | 0.78 µg/mL (≈ 2.25 µM) |  |
| Clc1ccc(Oc2ccccc2Nc2nc3cc(Cl)ccc3[nH]2)cc1 | 5.38 | 1.56 µg/mL (≈ 4.21 µM) | 1.56 µg/mL (≈ 4.21 µM) |  |
| Fc1ccc2[nH]c(Nc3ccc(Cl)c(Cl)c3)nc2c1 | 5.28 | 1.56 µg/mL (≈ 5.27 µM) | 1.56 µg/mL (≈ 5.27 µM) |  |
| Clc1ccc(Nc2nc3cc(Br)ccc3[nH]2)cc1Cl | 6.55 | 0.095 µg/mL (≈ 0.266 µM) | 0.19 µg/mL (≈ 0.532 µM) | 6.28 |
| O=[N+]([O-])c1ccc2[nH]c(Nc3ccc(Cl)c(Cl)c3)nc2c1 | 5.62 | 0.78 µg/mL (≈ 2.41 µM) | 1.56 µg/mL (≈ 4.83 µM) | 5.32 |
| Clc1ccc(Nc2nc3cc(Cl)c(Cl)cc3[nH]2)cc1 | 5.9 | 0.39 µg/mL (≈ 1.25 µM) | 0.39 µg/mL (≈ 1.25 µM) |  |

| Compound | log(1/C) [1] | MIC [1] | MIC [2] | log(1/C) [2] |
| --- | --- | --- | --- | --- |
| O=[N+]([O-])c1ccc2[nH]c(Nc3ccc(Cl)cc3)nc2c1 | 5.27 | 1.56 µg/mL (≈ 5.4 µM) | 1.56 µg/mL (≈ 5.4 µM) |  |
| Cc1cc2[nH]c(Nc3ccc(Cl)c(Cl)c3)nc2cc1Cl | 5.92 | 0.39 µg/mL (≈ 1.19 µM) | 0.39 µg/mL (≈ 1.19 µM) |  |
| FC(F)(F)c1ccc2[nH]c(Nc3ccc(Cl)c(Cl)c3)nc2c1 | 6.26 | 0.19 µg/mL (≈ 0.549 µM) | 0.19 µg/mL (≈ 0.549 µM) |  |
| N#Cc1ccc2[nH]c(Nc3ccc(Cl)c(Cl)c3)nc2c1 | 5.28 | 1.56 µg/mL (≈ 5.15 µM) | 1.56 µg/mL (≈ 5.15 µM) |  |
| COC(=O)c1ccc2[nH]c(Nc3ccc(Cl)c(Cl)c3)nc2c1 | 5.34 | 1.56 µg/mL (≈ 4.64 µM) | 0.78 µg/mL (≈ 2.32 µM) | 5.64 |
| Nc1ccc2[nH]c(Nc3ccc(Cl)c(Cl)c3)nc2c1 | 4.07 | 25 µg/mL (≈ 85.3 µM) | 50 µg/mL (≈ 171 µM) | 3.77 |
| FC(F)(F)c1ccc(Nc2nc3cc(Cl)ccc3[nH]2)cc1 | 5.9 | 0.39 µg/mL (≈ 1.25 µM) | 0.39 µg/mL (≈ 1.25 µM) |  |
| Fc1ccc(Nc2nc3cc(Cl)ccc3[nH]2)cc1 | 4.92 | 3.12 µg/mL (≈ 11.9 µM) | 12.5 µg/mL (≈ 47.8 µM) | 4.32 |
| Clc1ccc(Nc2nc3ccccc3[nH]2)cc1Cl | 4.95 | 3.12 µg/mL (≈ 11.2 µM) | 6.25 µg/mL (≈ 22.5 µM) | 4.65 |
| FC(F)(F)Oc1ccc(Nc2nc3cc(Cl)ccc3[nH]2)cc1 | 5.62 | 0.78 µg/mL (≈ 2.38 µM) | 0.78 µg/mL (≈ 2.38 µM) |  |
| Fc1cc(F)cc(Nc2nc3cc(Cl)ccc3[nH]2)c1 | 5.25 | 1.56 µg/mL (≈ 5.58 µM) | 1.56 µg/mL (≈ 5.58 µM) |  |
| Clc1cc(Cl)cc(Nc2nc3cc(Cl)ccc3[nH]2)c1 | 5.9 | 0.39 µg/mL (≈ 1.25 µM) | 0.39 µg/mL (≈ 1.25 µM) |  |
| Clc1ccc(Nc2nc3cc(Cl)c(Cl)cc3[nH]2)cc1Cl | 5.95 | 0.39 µg/mL (≈ 1.12 µM) | 0.39 µg/mL (≈ 1.12 µM) |  |
| Clc1ccc(Nc2nc3cc(I)ccc3[nH]2)cc1Cl | 5.71 | 0.78 µg/mL (≈ 1.93 µM) | 0.78 µg/mL (≈ 1.93 µM) |  |
| CC1(C)S[C@@H]2[C@H](NC(=O)[C@H](N)c3ccccc3)C(=O)N2[C@H]1C(=O)O [AMPICILLIN] |  | 0.78 µg/mL (≈ 2.23 µM) | 25 µg/mL (≈ 71.5 µM) |  |
| CC1(C)S[C@@H]2[C@H](NC(=O)[C@H](N)c3ccccc3)C(=O)N2[C@H]1C(=O)OCOC(=O)[C@@H]1N2C(=O)C[C@H]2S(=O)(=O)C1(C)C [SULTAMICILLIN] |  | 0.78 µg/mL (≈ 1.31 µM) | 25 µg/mL (≈ 42 µM) |  |
